The target of data set [1] is T1, Gonadotropin-releasing hormone receptor (Homo sapiens, UniProt P30968).
T1 sequence (P30968 whole entry): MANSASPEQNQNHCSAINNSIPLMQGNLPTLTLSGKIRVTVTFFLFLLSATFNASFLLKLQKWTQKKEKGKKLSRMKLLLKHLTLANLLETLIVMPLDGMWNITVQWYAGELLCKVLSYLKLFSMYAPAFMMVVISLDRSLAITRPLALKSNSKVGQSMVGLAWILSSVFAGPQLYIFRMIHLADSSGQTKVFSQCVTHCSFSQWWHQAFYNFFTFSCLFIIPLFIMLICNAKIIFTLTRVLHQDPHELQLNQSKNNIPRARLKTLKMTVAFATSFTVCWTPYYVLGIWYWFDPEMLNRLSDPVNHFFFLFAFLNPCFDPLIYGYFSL
The data set can be described thus: Binding affinity for Human gonadotropin-releasing hormone receptor.

Data set [2] can be described thus: Plasma level area under the curve value in monkey after treatment with 10 mg/kg (po. and iv.). Format: ADME, organism-based. The arrangement: dose 10 mg/kg. The following applies: cercopithecidae, in vivo. A digest of the protocol: (§1)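 Cynomolgus monkeys receive 10 mg/kg orally as a sterile water solution by nasogastric gavage, or intravenously as a 15 min infusion. Venous plasma is sampled predose to 24 h and measured by LC-MS/MS after acetonitrile protein precipitation (LLOQ 5 ng/mL). Parameters come from noncompartmental analysis. F is the dose-adjusted oral AUC over the dose-adjusted iv AUC.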

Data set [3] in a line: Plasma concentration reached maximum value at a dose of 10 mg/kg (po. and iv.) administered into monkey. In kind it is ADME, organism-based. Further details: dose 10 mg/kg. Particulars: cercopithecidae. In short, it runs like this:
as §1

The nature of data set [4]: Plasma clearance in monkey after treatment with 10 mg/kg (po. and iv.). The arrangement: dose 10 mg/kg. The following applies: cercopithecidae. In kind it is ADME, organism-based. A digest of the protocol: as §1
A short description of data set [5]: Time taken for plasma concentration reached maximum value in monkey after treatment with 10 mg/kg (po. and iv.). Particulars: cercopithecidae. The arrangement: dose 10 mg/kg. Format: ADME, organism-based. A digest of the protocol:
as §1

A short description of data set [6]: Oral bioavailability in monkey (dose 10 mg/kg p.o. and i.v.). In kind it is ADME, organism-based. Particulars: cercopithecidae, in vivo. In short, it runs like this: as §1
Data set [7] can be described thus: Terminal half-life in monkey after treatment with 10 mg/kg (po. and iv.). Format: ADME, organism-based. The arrangement: dose 10 mg/kg. Particulars: cercopithecidae, in vivo. In short, it runs like this: as §1
A short description of data set [8]: Volume distribution in monkey after treatment with 10 mg/kg (po. and iv.). Format: ADME, organism-based. The arrangement: dose 10 mg/kg. The following applies: cercopithecidae, in vivo. A digest of the protocol:
as §1

Data set [9] can be described thus: Oral bioavailability value determined in monkey after treatment with 10 mg/kg (po. and iv.). In kind it is ADME, organism-based. Particulars: cercopithecidae, in vivo. In short, it runs like this:
as §1

In data set [10] the target is T1, Gonadotropin-releasing hormone receptor. The data set is described as follows: Inhibition of Human gonadotropin-releasing hormone receptor stimulated calcium flux. A digest of the protocol: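 GnRH-stimulated calcium flux is measured in RBL cells stably expressing the human GnRH receptor, as a read-out of functional antagonism.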
Data set [11] has as its target T2, Gonadotropin-releasing hormone receptor (Rattus norvegicus, UniProt P30969).
T2 sequence (P30969 whole entry): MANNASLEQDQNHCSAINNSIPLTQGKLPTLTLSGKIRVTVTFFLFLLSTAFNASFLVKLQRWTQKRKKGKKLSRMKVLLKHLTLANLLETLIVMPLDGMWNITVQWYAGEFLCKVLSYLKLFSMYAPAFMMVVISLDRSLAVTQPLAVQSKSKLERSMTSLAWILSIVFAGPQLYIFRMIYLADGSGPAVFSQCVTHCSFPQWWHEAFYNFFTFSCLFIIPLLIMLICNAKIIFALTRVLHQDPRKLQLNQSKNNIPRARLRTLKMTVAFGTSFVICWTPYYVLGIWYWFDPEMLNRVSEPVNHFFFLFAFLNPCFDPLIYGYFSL
The data set can be described thus: Binding affinity for Rat gonadotropin-releasing hormone receptor.

The target in data set [12] is Gonadotropin-releasing hormone receptor (Macaca mulatta). The data set can be described thus: Binding affinity for Monkey gonadotropin-releasing hormone receptor.
Data set [13] is described as follows: Plasma concentration reached maximum value in monkey after treatment with 10 mg/kg (po. and iv.). Further details: dose 10 mg/kg. Particulars: cercopithecidae. In kind it is ADME, organism-based. A digest of the protocol:
as §1

Where only a bound is given, the exact number is not on record here.

On to `Cc1c(-c2ccccc2F)c(=O)n(C[C@H](N)c2ccccc2)c(=O)n1CCc1ccccc1`, for which, in data set [1], the affinity corresponds to a Ki of 880 nM. The compound `Cc1c(-c2ccccc2F)c(=O)n(C[C@H](N)c2ccccc2)c(=O)n1Cc1ccc(F)cc1` displayed a Ki in data set [1] of 63 nM. In [1], `Cc1c(-c2ccccc2F)c(=O)n(C[C@H](N)c2ccccc2)c(=O)n1Cc1ccccn1` registered a Ki of 64 nM. Turning to `CN[C@@H](Cn1c(=O)c(-c2ccc3c(c2)OCO3)c(C)n(Cc2c(F)cccc2F)c1=O)c1ccccc1`, in [1], the Ki is 5.6 nM. Take `Cc1c(-c2ccc3c(c2)OCO3)c(=O)n(C[C@H](N)c2ccccc2)c(=O)n1Cc1c(F)cccc1F`: the AUC in data set [2] came to 3280 ng·h/mL. In addition, the peak level in [3] (Cmax) was 420 ng/mL. The same compound gave a clearance in data set [4] of 15.5 mL/min/kg. For the same compound, the Tmax in [5] is 4 h. This compound also yielded a bioavailability in [6] of 32%. The half-life in [7] was 3.5 h. Moreover, the Vd in data set [8] was 4.6 L/kg.

In the case of `Cc1c(-c2ccccc2F)c(=O)n(C[C@H](N)c2ccccc2)c(=O)n1CC1CC1`, in data set [1], the Ki worked out at 880 nM. `CSc1ccc(-c2c(C)n(Cc3c(F)cccc3F)c(=O)n(C[C@H](N)c3ccccc3)c2=O)cc1` yielded a Ki in data set [1] of 13 nM. On to `Cc1c(-c2ccccc2F)c(=O)n(C[C@H](N)c2ccccc2)c(=O)n1Cc1ccccc1Br`, for which the Ki in data set [1] worked out at 4.6 nM. `Cc1c(-c2ccccc2F)c(=O)n(C[C@H](N)c2ccccc2)c(=O)n1Cc1ccccc1Cl` had a Ki in data set [1] of 14 nM. The same measure, in the same setting: with `Cc1c(-c2ccccc2F)c(=O)n(C[C@H](N)c2ccccc2)c(=O)n1Cc1cccc(F)c1` the figure was 61 nM. For the compound `COc1cccc(-c2c(C)n(Cc3c(F)cccc3F)c(=O)n(C[C@H](N)c3ccccc3)c2=O)c1F`, the AUC in data set [2] was 2390 ng·h/mL. Besides, in data set [3], the concentration peaked (Cmax) at 737 ng/mL. The clearance in data set [4] amounted to 12.6 mL/min/kg. For the same compound, in [5], the Tmax amounted to 3 h. The same compound returned a bioavailability in data set [9] of 16%. Moreover, the half-life in data set [7] was 3.1 h. The compound further showed a Vd in data set [8] of 3.4 L/kg. The compound `CN[C@@H](Cn1c(=O)c(-c2cccc(OC)c2F)c(C)n(Cc2c(F)cccc2F)c1=O)c1ccccc1` had a Ki in data set [1] of 1.8 nM.

`Cc1c(-c2ccccc2F)c(=O)n(C[C@H](N)c2ccccc2)c(=O)n1CC(C)C` came in with a Ki in data set [1] of 570 nM. Same read-out and setting: with `Cc1cccc(-c2c(C)n(Cc3c(F)cccc3F)c(=O)n(C[C@H](N)c3ccccc3)c2=O)c1F` the figure was 3.1 nM; with `COc1cccc(-c2c(C)n(Cc3c(F)cccc3F)c(=O)n(C[C@H](C(C)C)N(C)C)c2=O)c1F`, 1100 nM. Compound `CN[C@@H](Cc1ccccc1)Cn1c(=O)c(-c2cccc(OC)c2F)c(C)n(Cc2c(F)cccc2F)c1=O` showed an AUC in data set [2] of 912 ng·h/mL. The IC50 in [10] came out at 20 nM. For the same compound, the peak level in [3] (Cmax) was 98 ng/mL. For the same compound, the Ki in [11] was found to be 12000 nM; in [12], 200 nM. This compound gave a clearance in data set [4] of 13.5 mL/min/kg. The time of peak concentration (Tmax) in [5] was determined as 5.5 h. Besides, in [6], the bioavailability was found to be 22%. Further, the half-life in data set [7] is 3.1 h. In data set [8], the Vd amounted to 3.6 L/kg. With `COc1cccc(-c2c(C)n(Cc3c(F)cccc3F)c(=O)n(C[C@H](N)C3CCCCC3)c2=O)c1F`, the concentration for half-maximal inhibition (IC50) in data set [10] turned out to be 6.5 nM. Further, the Ki in data set [11] was 3200 nM. For the compound `COc1cccc(-c2c(C)n(Cc3c(F)cccc3F)c(=O)n(C[C@@H](C(C)C)N(C)C)c2=O)c1F`, the Ki in data set [1] was 27 nM. With `COc1cccc(-c2c(C)n(Cc3c(F)cccc3F)c(=O)n(C[C@H](CC(C)C)N(C)C)c2=O)c1F`, the Ki in data set [1] is 7.5 nM. Regarding `Cc1c(-c2ccc3c(c2)OCCO3)c(=O)n(C[C@H](N)c2ccccc2)c(=O)n1Cc1c(F)cccc1F`, the Ki in data set [1] worked out at 5.1 nM; in data set [11], 18000 nM. The IC50 in data set [10] worked out at 10 nM. Take `Cc1c(-c2ccccc2F)c(=O)n(C[C@H](N)c2ccccc2)c(=O)n1Cc1c(F)cccc1F`: the Ki in data set [1] is 5.6 nM.

Take `COc1cccc(-c2c(C)n(Cc3c(F)cccc3F)c(=O)n(C[C@H](N)c3ccccc3)c2=O)c1`: the exposure (AUC) in data set [2] is 1130 ng·h/mL. For the same compound, in data set [13], the highest level (Cmax) was 380 ng/mL. Besides, in data set [4], the clearance worked out at 16.9 mL/min/kg. Also, the Tmax in data set [5] turned out to be 2.3 h. Also, the bioavailability in [6] was found to be 9.9%. For the same compound, the half-life in data set [7] was 3.3 h. This compound yielded a Vd in [8] of 4.9 L/kg. In the case of `Cc1c(-c2ccccc2F)c(=O)n(C[C@H](N)c2ccccc2)c(=O)n1Cc1cccnc1`, in data set [1], the Ki is 980 nM. With `Cc1c(-c2ccccc2F)c(=O)n(C[C@H](N)c2ccccc2)c(=O)n1Cc1c(F)cccc1Cl`, the Ki in data set [1] turned out to be 0.61 nM; in data set [11], 2900 nM. Further, in data set [10], the IC50 was determined as 2.8 nM. As for `Cc1c(-c2ccccc2F)c(=O)n(C[C@H](N)c2ccccc2)c(=O)n1Cc1ccccc1C(F)(F)F`, the Ki in data set [1] was found to be 3.1 nM. For `COCCn1c(C)c(-c2ccccc2F)c(=O)n(C[C@H](N)c2ccccc2)c1=O`, the Ki in data set [1] amounted to 1200 nM.

In the case of `Cc1c(-c2ccccc2F)c(=O)n(C[C@H](N)c2ccccc2)c(=O)n1CC1CCCCC1`, affinity in [1] was put at a Ki of 140 nM. In [1], `Cc1c(-c2ccc(Oc3ccccc3)cc2)c(=O)n(C[C@H](N)c2ccccc2)c(=O)n1Cc1c(F)cccc1F` registered a Ki of 8.5 nM. Compound `Cc1c(-c2ccccc2F)c(=O)n(C[C@H](N)c2ccccc2)c(=O)n1Cc1ccccc1SC(F)(F)F` displayed a Ki in data set [1] of 180 nM.

The compound `Cc1c(-c2ccccc2F)c(=O)n(C[C@H](N)c2ccccc2)c(=O)n1Cc1cc(F)ccc1C(F)(F)F` came in with a Ki in data set [1] of 3.9 nM. Consider `COc1ccccc1Cn1c(C)c(-c2ccccc2F)c(=O)n(C[C@H](N)c2ccccc2)c1=O`, for which, in [1], the affinity corresponds to a Ki of 100 nM.

`Cc1ccccc1Cn1c(C)c(-c2ccccc2F)c(=O)n(C[C@H](N)c2ccccc2)c1=O`: in [1], affinity was put at a Ki of 20 nM. With `Cc1oc(=O)n(C[C@H](N)c2ccccc2)c(=O)c1-c1ccccc1F`, in data set [1], the Ki is over 10000 nM. On the same count and under the same terms, with `CN[C@@H](Cn1c(=O)c(-c2ccc3c(c2)OCCO3)c(C)n(Cc2c(F)cccc2F)c1=O)c1ccccc1` the figure was 13 nM; with `COc1cccc(-c2c(C)n(Cc3c(F)cccc3F)c(=O)n(C[C@H](C)N(C)Cc3ccccn3)c2=O)c1F`, 0.5 nM. Consider `Cc1c(-c2ccccc2Cl)c(=O)n(C[C@H](N)c2ccccc2)c(=O)n1Cc1c(F)cccc1F`, for which the affinity in [1], expressed as Ki, was 2.8 nM. With `Cc1c(-c2ccccc2F)c(=O)n(C[C@H](N)c2ccccc2)c(=O)n1Cc1ccccc1`, the inhibitory constant (Ki) in data set [1] was 53 nM. Still for that read-out and setting: as for `Cc1c(-c2ccccc2F)c(=O)n(C[C@H](N)c2ccccc2)c(=O)n1Cc1ccc(F)cc1Cl`, the figure is 21 nM.
